Assay [1] has as its target T1, Monoacylglycerol lipase ABHD6 (Homo sapiens, UniProt Q9BV23).
T1 sequence (Q9BV23 whole entry): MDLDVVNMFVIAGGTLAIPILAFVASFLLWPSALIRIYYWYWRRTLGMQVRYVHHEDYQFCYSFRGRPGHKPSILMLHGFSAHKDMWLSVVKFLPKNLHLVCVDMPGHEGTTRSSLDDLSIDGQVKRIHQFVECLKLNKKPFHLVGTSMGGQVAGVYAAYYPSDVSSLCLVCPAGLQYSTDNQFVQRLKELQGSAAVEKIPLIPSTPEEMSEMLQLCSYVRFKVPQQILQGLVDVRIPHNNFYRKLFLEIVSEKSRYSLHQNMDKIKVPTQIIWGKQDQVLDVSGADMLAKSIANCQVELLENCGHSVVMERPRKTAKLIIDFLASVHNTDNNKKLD
As to the kind of experiment: Inhibition of recombinant human ABHD6 expressed in HEK293 cells by AmplifuTM red dye based fluorescence assay. Format: cell-based. A digest of the protocol:
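Membranes from transiently transfected HEK293T cells expressing human ABHD6, 40 μg mL-1 final protein. Real-time coupled fluorescence assay with natural substrate 2-AG (25 μM). Glycerol released is detected via glycerol kinase, glycerol-3-phosphate oxidase and HRP (0.2 U mL-1 each), 0.125 mM ATP and 10 μM Amplifu Red. Assay contains 5% DMSO and 0.5% acetonitrile. pIC50 ± SEM.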

In assay [2] the target is T2, Monoacylglycerol lipase ABHD6 (Mus musculus) (UniProt Q8R2Y0).
T2 sequence (whole entry): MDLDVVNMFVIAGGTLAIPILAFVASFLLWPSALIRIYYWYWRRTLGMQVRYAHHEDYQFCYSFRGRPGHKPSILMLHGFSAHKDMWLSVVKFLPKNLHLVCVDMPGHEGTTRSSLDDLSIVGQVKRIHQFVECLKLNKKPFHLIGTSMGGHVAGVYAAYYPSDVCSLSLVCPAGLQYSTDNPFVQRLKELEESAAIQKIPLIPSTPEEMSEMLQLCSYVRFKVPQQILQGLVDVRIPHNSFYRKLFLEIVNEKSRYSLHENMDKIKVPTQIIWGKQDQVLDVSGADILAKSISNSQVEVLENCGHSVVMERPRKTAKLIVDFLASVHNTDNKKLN
Put plainly: Inhibition of MB064 labelling of ABHD6 in mouse brain homogenates at 10 uM pretreated for 30 mins followed by MB064 addition and measured after 20 mins by activity based protein profiling assay relative to control. Format: tissue-based. A digest of the protocol: (§1)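 Mouse brain membrane proteome preincubated 30 min with inhibitor (10 μM), then labelled with MB064 probe (0.25 μM, 20 min). Readout by gel-based competitive ABPP. Band intensities corrected for protein loading per lane from Coomassie staining. Means ± SEM, n = 3.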

Assay [3] has as its target T3, Triacylglycerol hydrolase DDHD2 (Mus musculus) (UniProt Q80Y98).
T3 sequence (whole entry): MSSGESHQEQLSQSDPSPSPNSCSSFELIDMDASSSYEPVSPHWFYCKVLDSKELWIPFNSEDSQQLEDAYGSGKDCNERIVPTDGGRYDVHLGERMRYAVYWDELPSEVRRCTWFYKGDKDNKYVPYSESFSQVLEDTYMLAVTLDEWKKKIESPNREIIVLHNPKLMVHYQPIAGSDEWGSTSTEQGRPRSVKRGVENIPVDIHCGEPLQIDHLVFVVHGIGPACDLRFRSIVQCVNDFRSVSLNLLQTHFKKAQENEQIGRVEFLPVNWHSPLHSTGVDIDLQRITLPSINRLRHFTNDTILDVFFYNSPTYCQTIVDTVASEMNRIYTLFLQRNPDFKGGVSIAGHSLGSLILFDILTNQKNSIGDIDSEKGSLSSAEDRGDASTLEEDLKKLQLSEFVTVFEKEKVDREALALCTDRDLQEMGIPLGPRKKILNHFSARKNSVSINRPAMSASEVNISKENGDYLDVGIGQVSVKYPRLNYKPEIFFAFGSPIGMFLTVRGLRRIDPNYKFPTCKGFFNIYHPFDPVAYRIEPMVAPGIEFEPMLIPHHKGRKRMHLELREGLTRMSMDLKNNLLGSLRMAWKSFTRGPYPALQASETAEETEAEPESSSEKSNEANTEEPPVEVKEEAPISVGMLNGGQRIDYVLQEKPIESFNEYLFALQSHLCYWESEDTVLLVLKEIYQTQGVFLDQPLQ
Put plainly: Inhibition of MB064 labelling of DDHD2 in mouse brain homogenates at 10 uM pretreated for 30 mins followed by MB064 addition and measured after 20 mins by activity based protein profiling assay. Format: tissue-based. A digest of the protocol:
as §1

The species named for assay [4] is Mus musculus. Put plainly: Inhibition of MB064 labelling of ABHD16A in mouse brain homogenates at 10 uM pretreated for 30 mins followed by MB064 addition and measured after 20 mins by activity based protein profiling assay. Format: tissue-based. The method in brief:
as §1

Assay [5] has as its target T4, Epoxide hydrolase 4 (Mus musculus) (UniProt Q6IE26).
T4 sequence (whole entry): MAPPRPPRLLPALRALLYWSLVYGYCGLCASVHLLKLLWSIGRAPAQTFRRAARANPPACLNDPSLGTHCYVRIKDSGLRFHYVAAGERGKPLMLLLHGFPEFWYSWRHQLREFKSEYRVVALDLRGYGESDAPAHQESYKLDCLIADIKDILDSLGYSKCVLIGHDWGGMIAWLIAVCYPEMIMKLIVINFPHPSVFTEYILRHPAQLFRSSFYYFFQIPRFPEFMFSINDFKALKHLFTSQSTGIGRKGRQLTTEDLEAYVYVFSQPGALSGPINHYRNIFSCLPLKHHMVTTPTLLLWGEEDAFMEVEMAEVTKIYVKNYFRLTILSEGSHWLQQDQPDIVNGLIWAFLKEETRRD
As to the kind of experiment: Inhibition of MB064 labelling of ABHD7 in mouse brain homogenates at 10 uM pretreated for 30 mins followed by MB064 addition and measured after 20 mins by activity based protein profiling assay. The format is tissue-based. The method in brief:
as §1

The species named for assay [6] is Mus musculus. As to the kind of experiment: Inhibition of FP-TAMRA labelling of FAAH in mouse brain homogenates at 10 uM pretreated for 30 mins followed by FP-TAMRA addition and measured after 20 mins by activity based protein profiling assay. The format is tissue-based. A digest of the protocol: (§2)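 Mouse brain membrane proteome (2 mg mL-1) preincubated 30 min at r.t. with inhibitor (10 μM) or DMSO vehicle, then labelled with TAMRA-FP, 500 nM final, 20 min at r.t. Reaction quenched with Laemmli sample buffer. Readout by gel-based competitive ABPP with Coomassie staining as loading control.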

For assay [7], the species on record is Mus musculus. Put plainly: Inhibition of FP-TAMRA labelling of KIAA1363 in mouse brain homogenates at 10 uM pretreated for 30 mins followed by FP-TAMRA addition and measured after 20 mins by activity based protein profiling assay. The format is tissue-based. The method in brief: as §2

We go through seven molecules from ChEMBL document CHEMBL4261499, “Chiral disubstituted piperidinyl ureas: a class of dual diacylglycerol lipase-α and ABHD6 inhibitors” (Medchemcomm, 2017).

What is called IC50 is the concentration that inhibits the measured activity by half. Broadly, the inhibition is the change of the read-out against control, counted positive when it falls.

The structures appear in SMILES notation. Activity calls are given as the source filed them. The calls are words filed in the database; no cut-off is given here.

Turning to `O=C(N1CCCC[C@@H]1COCc1ccccc1)n1cc(-c2ccc(-c3ccccc3)cc2)nn1`, the IC50 in assay [1] is 3.16 nM. In assay [2], the inhibition is 96%. For the same molecule, the inhibition entry in assay [3] is “Active”.
Regarding `O=C(N1CCC=C[C@@H]1COCc1ccccc1)n1cc(-c2ccc(-c3ccccc3)cc2)nn1`, the half-inhibitory concentration (IC50) in assay [1] was 12.6 nM. Also, in assay [2], the inhibition came out at 96%. Moreover, the inhibition entry in assay [3] was “Active”.
As for `O=C(N1CCC=C[C@@H]1COCc1ccccc1)n1cc(-c2ccc([N+](=O)[O-])cc2)nn1`, the inhibition result (in the assay filed under Mus musculus [4]; in assay [5]; in assay [3]; in the assay filed under Mus musculus [6]; in the assay filed under Mus musculus [7]) was “Active” in each case. In assay [1], the concentration for half-maximal inhibition (IC50) was 31.6 nM. Also, the inhibition in assay [2] came out at 93%.
With `O=C(N1CCC=C[C@@H]1COCc1ccccc1)n1cc(-c2ccc(Oc3ccccc3)cc2)nn1`, the IC50 in assay [1] was 6.31 nM. Also, the inhibition in assay [2] was 86%. Further, the inhibition entry in assay [3] was “Active”.
As to `O=C(N1CCC=C[C@@H]1COCc1ccccc1)n1cc(-c2ccc(Br)cc2)nn1`, the IC50 in assay [1] was 15.8 nM. Besides, the inhibition in assay [2] was determined as 94%. For the same molecule, in assay [3], the inhibition result was “Active”.
In the case of `O=C(N1CCC=C[C@@H]1COCc1ccccc1)n1cc(-c2ccccc2)nn1`, the inhibition result (in the assay filed under Mus musculus [4]; in assay [5]; in assay [3]; in the assay listed under Mus musculus [6]; in the assay filed under Mus musculus [7]) was “Active” each time. In addition, the IC50 in assay [1] was 158 nM. Also, in assay [2], the inhibition worked out at 89%.
In the case of `O=C(N1C[C@@H](O)C=C[C@@H]1COCc1ccccc1)n1cc(-c2ccc(-c3ccccc3)cc2)nn1`, the inhibition result (in the assay listed under Mus musculus [4]; in assay [5]; in assay [3]; in the assay listed under Mus musculus [6]; in the assay listed under Mus musculus [7]) was “Active” throughout. Besides, the concentration for half-maximal inhibition (IC50) in assay [1] was 10 nM. Moreover, in assay [2], the inhibition worked out at 95%.
